Holding throughout (type): functional
The subject of assay [1] is Streptococcus pneumoniae. Briefly: Antibacterial activity against Streptococcus pneumoniae by CLSI M100-S17 method.
For assay [2], the system named is Streptococcus pneumoniae. The assay can be described thus: Antibacterial activity against Streptococcus pneumoniae assessed as resistant isolates by CLSI M100-S17 method. Summed up: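 Clinical isolates were tested by CLSI broth microdilution in frozen, in-house-prepared 96-well panels of the test agent and comparator agents. MICs were read and classed as susceptible, intermediate or resistant using CLSI M100-S17 breakpoints. The value is the share of isolates in each category.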

Assay [3] concerns Streptococcus pneumoniae. The assay can be described thus: Antibacterial activity against Streptococcus pneumoniae assessed as susceptible isolates by CLSI M100-S17 method. In short, it runs like this:
(§1)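 CLSI broth microdilution on clinical isolates, using frozen in-house-prepared panels of test and comparator agents. MICs were read after 20 to 24 h incubation at 35°C in ambient air. Susceptible/intermediate categories were assigned by CLSI M100-S17 guidelines.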

Assay [4] deals with Streptococcus pneumoniae. The assay can be described thus: Antibacterial activity against Streptococcus pneumoniae assessed as intermediate isolates by CLSI M100-S17 method. Summed up: as §1
For assay [5], the system named is Streptococcus pyogenes. Briefly: Antibacterial activity against Streptococcus pyogenes assessed as susceptible isolates by CLSI M100-S17 method. In short, it runs like this: as §1
In assay [6] the test system is Streptococcus pyogenes. The assay can be described thus: Antibacterial activity against Streptococcus pyogenes by CLSI M100-S17 method.
Assay [7] concerns Streptococcus agalactiae. The assay can be described thus: Antibacterial activity against Streptococcus agalactiae by CLSI M100-S17 method.
Assay [8] deals with Streptococcus agalactiae. Briefly: Antibacterial activity against Streptococcus agalactiae assessed as susceptible isolates by CLSI M100-S17 method. In short, it runs like this:
as §1

In the next assay the test system is Moraxella catarrhalis. The assay can be described thus: Antibacterial activity against Moraxella catarrhalis by CLSI M100-S17 method.
For assay [9], the system named is Staphylococcus aureus. The assay can be described thus: Antibacterial activity against methicillin-resistant Staphylococcus aureus assessed as susceptible isolates by CLSI M100-S17 method.
In assay [10] the test system is Klebsiella oxytoca. Briefly: Antibacterial activity against Klebsiella oxytoca assessed as resistant isolates by CLSI M100-S17 method.
In assay [11] the test system is Staphylococcus epidermidis. Briefly: Antibacterial activity against methicillin-susceptible Staphylococcus epidermidis by CLSI M100-S17 method.
The subject of assay [12] is Pseudomonas aeruginosa. The assay can be described thus: Antibacterial activity against Pseudomonas aeruginosa assessed as susceptible isolates by CLSI M100-S17 method.
The test system of assay [13] is Klebsiella oxytoca. Briefly: Antibacterial activity against Klebsiella oxytoca assessed as susceptible isolates by CLSI M100-S17 method.
Assay [14] relates to Staphylococcus aureus. Briefly: Antibacterial activity against methicillin-resistant Staphylococcus aureus assessed as resistant isolates by CLSI M100-S17 method.
For assay [15], the system named is Proteus mirabilis. Briefly: Antibacterial activity against Proteus mirabilis assessed as susceptible isolates by CLSI M100-S17 method.
In assay [16] the test system is Staphylococcus aureus. The assay can be described thus: Antibacterial activity against methicillin-susceptible Staphylococcus aureus assessed as susceptible isolates by CLSI M100-S17 method.
Assay [17] has as its system Staphylococcus aureus. Briefly: Antibacterial activity against methicillin-susceptible Staphylococcus aureus assessed as intermediate isolates by CLSI M100-S17 method.
Assay [18] deals with Escherichia coli. The assay can be described thus: Antibacterial activity against Escherichia coli assessed as intermediate isolates by CLSI M100-S17 method.
Assay [19] deals with Proteus mirabilis. Briefly: Antibacterial activity against Proteus mirabilis assessed as resistant isolates by CLSI M100-S17 method.
The test system of assay [20] is Klebsiella pneumoniae. The assay can be described thus: Antibacterial activity against Klebsiella pneumoniae assessed as intermediate isolates by CLSI M100-S17 method.
Assay [21] has as its system Enterobacter cloacae. Briefly: Antibacterial activity against Enterobacter cloacae assessed as susceptible isolates by CLSI M100-S17 method.
For assay [22], the system named is Serratia marcescens. Briefly: Antibacterial activity against Serratia marcescens assessed as intermediate isolates by CLSI M100-S17 method.
Assay [23] deals with Staphylococcus epidermidis. The assay can be described thus: Antibacterial activity against methicillin-susceptible Staphylococcus epidermidis assessed as intermediate isolates by CLSI M100-S17 method.
In assay [24] the test system is Pseudomonas aeruginosa. The assay can be described thus: Antibacterial activity against Pseudomonas aeruginosa by CLSI M100-S17 method.
Assay [25] relates to Escherichia coli. The assay can be described thus: Antibacterial activity against Escherichia coli assessed as susceptible isolates by CLSI M100-S17 method.
The test system of assay [26] is Staphylococcus epidermidis. Briefly: Antibacterial activity against methicillin-susceptible Staphylococcus epidermidis assessed as resistant isolates by CLSI M100-S17 method.
Assay [27] has as its system Escherichia coli. The assay can be described thus: Antibacterial activity against Escherichia coli assessed as resistant isolates by CLSI M100-S17 method.
Assay [28] deals with Proteus mirabilis. The assay can be described thus: Antibacterial activity against Proteus mirabilis by CLSI M100-S17 method.
In assay [29] the test system is Staphylococcus epidermidis. The assay can be described thus: Antibacterial activity against methicillin-resistant Staphylococcus epidermidis assessed as susceptible isolates by CLSI M100-S17 method.
Assay [30] concerns Acinetobacter baumannii. The assay can be described thus: Antibacterial activity against Acinetobacter baumannii by CLSI M100-S17 method.
Assay [31] deals with Proteus mirabilis. The assay can be described thus: Antibacterial activity against Proteus mirabilis assessed as intermediate isolates by CLSI M100-S17 method.
The test system of assay [32] is Pseudomonas aeruginosa. The assay can be described thus: Antibacterial activity against Pseudomonas aeruginosa assessed as resistant isolates by CLSI M100-S17 method.
Assay [33] deals with Escherichia coli. The assay can be described thus: Antibacterial activity against Escherichia coli by CLSI M100-S17 method.
For assay [34], the system named is Klebsiella pneumoniae. Briefly: Antibacterial activity against Klebsiella pneumoniae assessed as resistant isolates by CLSI M100-S17 method.
For assay [35], the system named is Enterobacter cloacae. Briefly: Antibacterial activity against Enterobacter cloacae by CLSI M100-S17 method.
Assay [36] relates to Klebsiella pneumoniae. The assay can be described thus: Antibacterial activity against Klebsiella pneumoniae assessed as susceptible isolates by CLSI M100-S17 method.
The subject of assay [37] is Stenotrophomonas maltophilia. The assay can be described thus: Antibacterial activity against Stenotrophomonas maltophilia by CLSI M100-S17 method.
Assay [38] has as its system Staphylococcus aureus. Briefly: Antibacterial activity against methicillin-resistant Staphylococcus aureus assessed as intermediate isolates by CLSI M100-S17 method.
Assay [39] concerns Staphylococcus epidermidis. Briefly: Antibacterial activity against methicillin-susceptible Staphylococcus epidermidis assessed as susceptible isolates by CLSI M100-S17 method.
In assay [40] the test system is Staphylococcus aureus. The assay can be described thus: Antibacterial activity against methicillin-susceptible Staphylococcus aureus by CLSI M100-S17 method.
Assay [41] relates to Staphylococcus aureus. Briefly: Antibacterial activity against methicillin-resistant Staphylococcus aureus by CLSI M100-S17 method.
Assay [42] concerns Pseudomonas aeruginosa. Briefly: Antibacterial activity against Pseudomonas aeruginosa assessed as intermediate isolates by CLSI M100-S17 method.
The test system of assay [43] is Acinetobacter baumannii. The assay can be described thus: Antibacterial activity against Acinetobacter baumannii assessed as resistant isolates by CLSI M100-S17 method.
For assay [44], the system named is Acinetobacter baumannii. The assay can be described thus: Antibacterial activity against Acinetobacter baumannii assessed as susceptible isolates by CLSI M100-S17 method.
The test system of assay [45] is Serratia marcescens. Briefly: Antibacterial activity against Serratia marcescens assessed as resistant isolates by CLSI M100-S17 method.
For assay [46], the system named is Acinetobacter baumannii. The assay can be described thus: Antibacterial activity against Acinetobacter baumannii assessed as intermediate isolates by CLSI M100-S17 method.
Assay [47] relates to Staphylococcus epidermidis. Briefly: Antibacterial activity against methicillin-resistant Staphylococcus epidermidis assessed as intermediate isolates by CLSI M100-S17 method.
Assay [48] concerns Staphylococcus aureus. Briefly: Antibacterial activity against methicillin-susceptible Staphylococcus aureus assessed as resistant isolates by CLSI M100-S17 method.
Assay [49] deals with Staphylococcus epidermidis. Briefly: Antibacterial activity against methicillin-resistant Staphylococcus epidermidis by CLSI M100-S17 method.
Assay [50] relates to Enterobacter cloacae. The assay can be described thus: Antibacterial activity against Enterobacter cloacae assessed as resistant isolates by CLSI M100-S17 method.
The test system of assay [51] is Serratia marcescens. The assay can be described thus: Antibacterial activity against Serratia marcescens by CLSI M100-S17 method.
For assay [52], the system named is Enterobacter cloacae. The assay can be described thus: Antibacterial activity against Enterobacter cloacae assessed as intermediate isolates by CLSI M100-S17 method.
The subject of assay [53] is Staphylococcus epidermidis. Briefly: Antibacterial activity against methicillin-resistant Staphylococcus epidermidis assessed as resistant isolates by CLSI M100-S17 method.
The subject of assay [54] is Klebsiella oxytoca. The assay can be described thus: Antibacterial activity against Klebsiella oxytoca assessed as intermediate isolates by CLSI M100-S17 method.

Results on three compounds are retold here after ChEMBL document CHEMBL1649552 (2009).

≈ marks a conversion by molar mass, not a printed value. Some results are limits rather than exact numbers.

In the case of `CO/N=C(\C(=O)N[C@@H]1C(=O)N2C(C(=O)O)=C(CSc3nc(=O)c(O)nn3C)CS[C@H]12)c1csc(N)n1` [CEFTRIAXONE], the MIC50 in the assay on Streptococcus pneumoniae [1] was no more than 0.06 µg/mL. Moreover, the MIC90 with Streptococcus pneumoniae [1] is 0.12 µg/mL (≈ 0.216 µM). In addition, the Activity in the assay on Streptococcus pneumoniae [2] came to 0.1%; in the assay with Streptococcus pneumoniae [3], 99.7%; with Streptococcus pneumoniae [4], 0.2%.

In the case of `CC1(C)S[C@@H]2[C@H](NC(=O)Cc3ccccc3)C(=O)N2[C@H]1C(=O)O` [PENICILLIN G], the MIC50 against Streptococcus pneumoniae [1] is 0.06 µg/mL (≈ 0.179 µM); in the assay with Streptococcus pyogenes [6], no more than 0.03 µg/mL; with Streptococcus agalactiae [7] it was 0.06 µg/mL (≈ 0.179 µM); in the assay with Moraxella catarrhalis, greater than 8 µg/mL. The MIC90 in the assay on Streptococcus pneumoniae [1] is 0.25 µg/mL (≈ 0.748 µM); with Streptococcus pyogenes [6], no more than 0.03 µg/mL; in the assay on Streptococcus agalactiae [7] it was 0.25 µg/mL (≈ 0.748 µM); with Moraxella catarrhalis, greater than 8 µg/mL. The Activity in the assay with Streptococcus pneumoniae [2] is 5%; in the assay on Streptococcus pyogenes [5] it was 100%; in the assay with Streptococcus agalactiae [8], 100%; in the assay with Streptococcus pneumoniae [3], 79.3%; in the assay on Streptococcus pneumoniae [4], 15.7%. This compound also had an MIC in the assay on Streptococcus pyogenes [6] of no more than 0.03 µg/mL.

Take GENTAMICIN: the Activity in the assay on Staphylococcus aureus [9] amounted to 86.8%; with Klebsiella oxytoca [10] it was 1%; with Pseudomonas aeruginosa [12] it was 60.1%; in the assay with Klebsiella oxytoca [13], 97%; in the assay on Staphylococcus aureus [14] it was 13.2%; in the assay on Proteus mirabilis [15] it was 95.8%. Also, the Activity came to 96.7% in the assay on Staphylococcus aureus [16]; 0.1% with Staphylococcus aureus [17]; 0.5% with Escherichia coli [18]; 3.4% in the assay with Proteus mirabilis [19]; 0.4% in the assay with Klebsiella pneumoniae [20]; 96.4% in the assay on Enterobacter cloacae [21]. Also, the Activity stood at 3.7% in the assay on Serratia marcescens [22]; 10.2% in [23]; 88.9% with Escherichia coli [25]; 31.5% in [26]; 10.6% in the assay on Escherichia coli [27]; 30% in assay [29]. In addition, the Activity in the assay on Proteus mirabilis [31] turned out to be 0.8%; in the assay on Pseudomonas aeruginosa [32], 20.9%; with Klebsiella pneumoniae [34] it was 2.9%; in the assay on Klebsiella pneumoniae [36], 96.7%; in the assay with Staphylococcus aureus [38], 0%; in assay [39], 58.3%. Also, the Activity worked out at 19% in the assay with Pseudomonas aeruginosa [42]; 8% with Acinetobacter baumannii [43]; 92% with Acinetobacter baumannii [44]; 4.7% in the assay on Serratia marcescens [45]; 0% in the assay with Acinetobacter baumannii [46]; 15% in assay [47]. Besides, the Activity was 3.2% in the assay on Staphylococcus aureus [48]; 3.6% in the assay with Enterobacter cloacae [50]; 0% in the assay with Enterobacter cloacae [52]; 55% in assay [53]; 2% in the assay with Klebsiella oxytoca [54]. The MIC90 in assay [11] was greater than 32 µg/mL; against Pseudomonas aeruginosa [24], greater than 32 µg/mL; in the assay on Proteus mirabilis [28], 2 µg/mL; against Acinetobacter baumannii [30], 1 µg/mL; against Escherichia coli [33], 16 µg/mL; in the assay with Enterobacter cloacae [35], 1 µg/mL. Also, the MIC90 was greater than 32 µg/mL in [37]; 1 µg/mL against Staphylococcus aureus [40]; greater than 32 µg/mL with Staphylococcus aureus [41]; greater than 32 µg/mL in assay [49]; 1 µg/mL in the assay on Serratia marcescens [51]. The MIC50 stood at 4 µg/mL with Pseudomonas aeruginosa [24], 1 µg/mL with Proteus mirabilis [28], 32 µg/mL in assay [37] and 16 µg/mL in assay [49].
